Experimental data reported in ChEMBL document CHEMBL4385637, “2-Aryladenine derivatives as a potent scaffold for A1, A3 and dual A1/A3 adenosine receptor antagonists: Synthesis and structure-activity relationships” (Bioorg Med Chem, 2019).

Assays:
[1] = target: T1, Adenosine receptor A1 (Homo sapiens) (UniProt P30542); assay: Displacement of [3H]DPCPX from human A1 receptor expressed in CHO-A1 cells at 10 uM incubated for 60 mins by scintillation counting method based radioligand competitive binding assay; type: cell-based
T1 sequence (whole entry): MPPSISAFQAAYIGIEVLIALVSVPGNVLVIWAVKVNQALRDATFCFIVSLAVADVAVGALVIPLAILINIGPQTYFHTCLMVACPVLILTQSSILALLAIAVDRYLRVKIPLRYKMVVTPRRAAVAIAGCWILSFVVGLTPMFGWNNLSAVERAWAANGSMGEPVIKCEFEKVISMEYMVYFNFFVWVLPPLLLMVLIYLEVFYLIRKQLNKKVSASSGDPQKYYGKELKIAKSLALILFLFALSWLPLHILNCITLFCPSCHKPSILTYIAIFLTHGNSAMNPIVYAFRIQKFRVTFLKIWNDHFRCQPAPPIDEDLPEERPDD
Summary of the method: (§1)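 CHO-A1 membranes, 15 μg protein, in 20 mM Hepes, 100 mM NaCl, 10 mM MgCl2, 2 UI/ml adenosine deaminase, pH 7.4. Radioligand 2 nM [3H]DPCPX; nonspecific binding with 10 μM (R)-PIA. Incubated 25 °C for 60 min, filtered, counted, in duplicate. Screen at 10 μM; compounds >80% inhibition tested at 6 concentrations (10 nM–100 μM), Ki by Cheng-Prusoff.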

Adenosine receptor A2a [2] = target: T2, Adenosine receptor A2a (Homo sapiens, UniProt P29274); assay: Displacement of [3H]ZM241385 from human A2A receptor expressed in HeLa-A2A cells at 10 uM incubated for 30 mins by scintillation counting method based radioligand competitive binding assay; type: cell-based
Summary of the method: (§2)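 Uses HeLa-A2A membranes, 10 µg protein, buffer 50 mM Tris-HCl, 1 mM EDTA, 10 mM MgCl2, 2 UI/mL adenosine deaminase, pH 7.4. 3 nM [3H]ZM241385; nonspecific with 50 µM NECA. 30 min at 25 °C, GF/C filtration, duplicate wells. Screened at 10 μM; if >80% inhibition, 6 concentrations 10 nM–100 μM, Ki by Cheng-Prusoff.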

[3] = target: T3, Adenosine receptor A2b (Homo sapiens) (UniProt P29275); assay: Displacement of [3H]DPCPX from human A2B receptor expressed in HEK-293-A2B cells at 10 uM incubated for 30 mins by scintillation counting method based radioligand competitive binding assay; type: cell-based
T3 sequence (whole entry): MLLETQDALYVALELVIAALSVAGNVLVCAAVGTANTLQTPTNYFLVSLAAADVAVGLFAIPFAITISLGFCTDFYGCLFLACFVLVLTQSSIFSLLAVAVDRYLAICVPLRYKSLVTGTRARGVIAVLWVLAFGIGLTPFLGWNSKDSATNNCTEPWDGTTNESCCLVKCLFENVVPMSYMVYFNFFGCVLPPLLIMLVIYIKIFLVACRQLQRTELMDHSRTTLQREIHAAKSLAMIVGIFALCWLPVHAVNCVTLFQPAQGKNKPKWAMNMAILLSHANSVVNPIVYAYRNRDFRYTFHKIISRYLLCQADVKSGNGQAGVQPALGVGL
Summary of the method: (§3)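 HEK-293-A2B membranes, 18 μg protein, in 50 mM Tris-HCl, 1 mM EDTA, 10 mM MgCl2, 0.1 mM benzamidine, 10 µg/mL bacitracin, 2 UI/mL adenosine deaminase, pH 6.5. Tracer 35 nM [3H]DPCPX; 400 μM NECA defines nonspecific binding. 25 °C for 30 min, GF/C filtration, duplicates. Single-point 10 μM screen, then 6-point curves (10 nM–100 μM), Cheng-Prusoff Ki.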

[4] = target: T4, Adenosine receptor A3 (Homo sapiens) (UniProt P0DMS8); assay: Displacement of [3H]NECA from human A3 receptor expressed in HeLa-A3 cells at 10 uM incubated for 180 mins by scintillation counting method based radioligand competitive binding assay; type: cell-based
T4 sequence (whole entry): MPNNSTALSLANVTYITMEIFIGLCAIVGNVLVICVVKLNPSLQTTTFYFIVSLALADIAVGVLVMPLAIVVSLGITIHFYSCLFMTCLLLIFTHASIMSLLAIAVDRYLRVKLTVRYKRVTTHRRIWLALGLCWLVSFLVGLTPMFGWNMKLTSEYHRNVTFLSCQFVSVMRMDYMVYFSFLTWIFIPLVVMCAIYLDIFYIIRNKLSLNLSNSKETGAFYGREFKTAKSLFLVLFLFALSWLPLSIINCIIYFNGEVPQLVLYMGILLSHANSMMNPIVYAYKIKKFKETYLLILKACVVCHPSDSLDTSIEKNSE
Summary of the method: (§4)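 Membranes of HeLa-A3 cells (90 μg protein) in 50 mM Tris-HCl, 1 mM EDTA, 5 mM MgCl2, 2 UI/mL adenosine deaminase, pH 7.4, with 30 nM [3H]NECA. Nonspecific: 100 μM (R)-PIA. 180 min at 25 °C, GF/B filtration, triplicates, scintillation counting. 10 μM single-point inhibition; >80% actives run at 6 concentrations (10 nM–100 μM), pKi via Cheng-Prusoff.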

[5] = target: T1, Adenosine receptor A1 (Homo sapiens); assay: Antagonist activity at human A1 receptor in CHO-A1 cells assessed as reduction in NECA-induced inhibition of forskolin-stimulated cAMP accumulation preincubated for 15 mins followed by NECA addition and further incubated for 15 mins by ELISA; type: functional, cell-based
Summary of the method: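 CHO-A1 cells stably expressing receptor, grown with dialyzed FBS, washed in F-12 medium with 25 mM HEPES pH 7.4 and 20 μM rolipram. Test compound preincubated 15 min, then NECA (0.1 nM–1 mM) plus 3 μM forskolin added for 15 min. cAMP measured by enzyme immunoassay with TMB readout. pKB derived from antagonist curve against NECA effect.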

Adenosine receptor A1 = target: T5, Adenosine receptor A1 (Homo sapiens, UniProt P30542); assay: Displacement of [3H]DPCPX from human A1 receptor expressed in CHO-A1 cells incubated for 60 mins by scintillation counting method based radioligand competitive binding assay; type: cell-based; summary of the method: as §1
T5 sequence (P30542 whole entry): T1 sequence (whole entry)

Adenosine receptor A2a [6] = target: T2, Adenosine receptor A2a; assay: Displacement of [3H]ZM241385 from human A2A receptor expressed in HeLa-A2A cells incubated for 30 mins by scintillation counting method based radioligand competitive binding assay; type: cell-based; summary of the method: as §2
Adenosine receptor A2b = target: T6, Adenosine receptor A2b (Homo sapiens, UniProt P29275); assay: Displacement of [3H]DPCPX from human A2B receptor expressed in HEK-293-A2B cells incubated for 30 mins by scintillation counting method based radioligand competitive binding assay; type: cell-based; summary of the method: as §3
T6 sequence (P29275 whole entry): T3 sequence (whole entry)

Adenosine receptor A3 = target: T7, Adenosine receptor A3 (Homo sapiens, UniProt P0DMS8); assay: Displacement of [3H]NECA from human A3 receptor expressed in HeLa-A3 cells incubated for 180 mins by scintillation counting method based radioligand competitive binding assay; type: cell-based; summary of the method: as §4
T7 sequence (P0DMS8 whole entry): T4 sequence (whole entry)

[7] = target: T4, Adenosine receptor A3 (Homo sapiens); assay: Antagonist activity at human A3 receptor in CHO-A3 cells assessed as reduction in NECA-induced inhibition of forskolin-stimulated cAMP accumulation preincubated for 15 mins followed by NECA addition and further incubated for 15 mins by ELISA; type: functional, cell-based
Summary of the method: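 CHO cells expressing human A3, washed in DMEM F-12 with 25 mM HEPES pH 7.4 and 30 μM rolipram. Compound preincubated 15 min, then NECA (0.1 nM–1 mM) and 10 μM forskolin added for 15 min. cAMP quantified by enzyme immunoassay. Antagonist curves run against 0.1 μM NECA, duplicates. pKB calculated from IC50, agonist level, A50 and Hill slope.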

T2 sequence (P29274 whole entry): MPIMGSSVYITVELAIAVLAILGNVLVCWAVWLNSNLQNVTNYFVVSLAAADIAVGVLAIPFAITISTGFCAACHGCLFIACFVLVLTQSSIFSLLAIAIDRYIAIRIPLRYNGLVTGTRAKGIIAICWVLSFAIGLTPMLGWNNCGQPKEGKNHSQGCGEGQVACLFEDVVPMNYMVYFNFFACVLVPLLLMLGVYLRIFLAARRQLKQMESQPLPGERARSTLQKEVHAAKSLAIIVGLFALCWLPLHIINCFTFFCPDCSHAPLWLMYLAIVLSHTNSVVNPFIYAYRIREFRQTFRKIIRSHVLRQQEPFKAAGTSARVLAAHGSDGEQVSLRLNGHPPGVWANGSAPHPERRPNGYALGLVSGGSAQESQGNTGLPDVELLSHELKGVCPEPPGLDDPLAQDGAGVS

inhibition [1] [%] | inhibition (Adenosine receptor A2a [2]) [%] | inhibition [3] [%] | inhibition [4] [%] | pKb [5] | Ki (Adenosine receptor A1) [nM] | Ki (Adenosine receptor A2a [6]) [nM] | Ki (Adenosine receptor A2b) [nM] | Ki (Adenosine receptor A3) [nM] | pKb [7] | Compound
> 80 | > 80 | > 80 | > 80 | 7.9 | 10 | 316 | 158 | 63.1 |  | Oc1cccc(-c2nc(N3CCCCC3)c3nc[nH]c3n2)c1
> 80 | 15.9 | 6.2 | > 80 |  | 398 |  |  | 39.8 |  | CN1CCN(c2nc(-c3ccc(Cl)cc3)nc3[nH]cnc23)CC1
45.7 | 21 | 19.2 | 38.3 |  |  |  |  |  |  | CN1CCN(c2nc(-c3cccc(Cl)c3)nc3c2ncn3C)CC1
24.1 | 7 | 0.7 | > 80 |  |  |  |  | 79.4 |  | Clc1ccc(-c2nc(N3CCCCC3)c3nc[nH]c3n2)cc1Cl
> 80 | 9.1 | 13 | > 80 |  | 2510 |  |  | 251 |  | CN1CCN(c2nc(-c3cc(Cl)ccc3Cl)nc3[nH]cnc23)CC1
22.4 | 17 | 24.2 | 6.1 |  |  |  |  |  |  | Cn1cnc2c(N3CCCCC3)nc(-c3cccc(Cl)c3)nc21
> 80 | 12 | 24.1 | > 80 |  | 631 |  |  | 39.8 |  | CN1CCN(c2nc(-c3ccc(Cl)c(Cl)c3)nc3[nH]cnc23)CC1
> 80 | > 80 | > 80 | > 80 |  | 10 | 100 | 79.4 | 39.8 |  | Oc1ccc(-c2nc(N3CCCCC3)c3nc[nH]c3n2)cc1
> 80 | 59.6 | 36 | 15.3 |  | 631 |  |  |  |  | CN1CCN(c2nc(-c3ccccc3O)nc3c2ncn3C)CC1
> 80 | 1 | 27 | > 80 |  | 158 |  |  | 501 |  | CN1CCN(c2nc(-c3cccc(O)c3)nc3[nH]cnc23)CC1
65.2 | 25 | 28.3 | 35.3 |  |  |  |  |  |  | CN1CCN(c2nc(-c3ccc(Cl)c(Cl)c3)nc3c2ncn3C)CC1
1.4 | 21 | 12.1 | > 80 |  |  |  |  | 200 |  | Clc1ccc(Cl)c(-c2nc(N3CCCCC3)c3nc[nH]c3n2)c1
17.2 | 24.1 | 26 | 33.7 |  |  |  |  |  |  | Cn1cnc2c(N3CCCCC3)nc(-c3cccc(O)c3O)nc21
> 80 | 43.5 | > 80 | > 80 |  | 50.1 |  | 1000 | 39.8 |  | Clc1cccc(-c2nc(N3CCCCC3)c3nc[nH]c3n2)c1
35.2 | 36.4 | 32.7 | 2.1 |  |  |  |  |  |  | Cn1cnc2c(N3CCCCC3)nc(-c3ccccc3Cl)nc21
27.1 | 4.2 | 47.8 | 63.8 |  |  |  |  |  |  | CN1CCN(c2nc(-c3cccc(O)c3)nc3c2ncn3C)CC1
> 80 | > 80 | 1.4 | > 80 |  | 126 | 3160 |  | 7.94 | 8.2 | Clc1ccc(-c2nc(N3CCCCC3)c3nc[nH]c3n2)cc1
50.5 | 74.8 | 30.2 | 20 |  |  |  |  |  |  | Cn1cnc2c(N3CCCCC3)nc(-c3ccccc3O)nc21
> 80 | 52.7 | 29.9 | > 80 |  | 79.4 |  |  | 100 |  | CN1CCN(c2nc(-c3cccc(Cl)c3)nc3[nH]cnc23)CC1
> 80 | 37 | 53 | 48 |  | 398 |  |  |  |  | CN1CCN(c2nc(-c3ccc(O)cc3)nc3[nH]cnc23)CC1
78.5 | 54.8 | 29.3 | 49.1 |  |  |  |  |  |  | Cn1cnc2c(N3CCCCC3)nc(-c3cccc(O)c3)nc21
13.2 | 2.4 | 31 | 5.4 |  |  |  |  |  |  | Cn1cnc2c(N3CCCCC3)nc(-c3cc(Cl)ccc3Cl)nc21
52.4 | 32 | 25.1 | > 80 |  |  |  |  | 794 |  | CN1CCN(c2nc(-c3ccc(Cl)c(C(F)(F)F)c3)nc3[nH]cnc23)CC1

Compound | inhibition [1] [%] | inhibition (Adenosine receptor A2a [2]) [%] | inhibition [3] [%] | inhibition [4] [%] | pKb [5] | Ki (Adenosine receptor A1) [nM] | Ki (Adenosine receptor A2a [6]) [nM] | Ki (Adenosine receptor A2b) [nM] | Ki (Adenosine receptor A3) [nM] | pKb [7]
CN1CCN(c2ncnc3[nH]cnc23)CC1 | 9.2 | 19.1 | 14 | 26.9 |  |  |  |  |  | 
